Results on 1 compound are retold here after ChEMBL document CHEMBL1153564 (Antimicrob Agents Chemother, 2008).

In data set [1] the test system is Nakaseomyces glabratus. The experiment in a line: Antifungal activity against Candida glabrata 37661 infected in neutropenic ICR/Swiss mouse candidiasis model assessed as fungal count per kidney administered 2 hrs postinfection measured up to 48 hrs. In kind it is functional. In a few lines: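 Female ICR/Swiss mice (23–27 g) made neutropenic with cyclophosphamide s.c. (150 mg/kg day −4, 100 mg/kg day −1, 100 mg/kg day +2). Infected by tail vein with 0.1 ml inoculum (~6.1 log10 CFU/ml). Kidneys of untreated mice were homogenised and plated on SDA for 24 h at 35°C. Growth over 48 h is given as log10 CFU/kidney.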

Data set [2] is described as follows: AUC (0 to infinity) in serum of neutropenic ICR/Swiss mouse candidiasis model at 5 mg/kg, ip by reverse-phase high-pressure liquid chromatography. In kind it is ADME, organism-based. On the set-up: time infinity, dose 5 mg/kg, route intraperitoneal. In a few lines: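 Single ip dose in 0.2 ml to infected neutropenic mice. Serum from groups of three isoflurane-anaesthetised mice at 1, 4, 8, 12, 24 and 48 h, stored −80°C. Drug measured by reverse-phase HPLC with fluorescence detection against loratadine internal standard (calibration 10–50,000 ng/ml). Noncompartmental analysis; AUC by trapezoidal rule.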

The subject of another data set is Serum. Description: Fraction unbound in Candida glabrata 5376-infected neutropenic ICR/Swiss mouse serum at 20 mg/kg, ip administered 2 hrs postinfection as single dose measured after 32 hrs. In kind it is ADME, organism-based. More on the design: dose 20 mg/kg, route intraperitoneal. The note with it: in vivo.
The test system of data set [3] is Nakaseomyces glabratus. Description: Antifungal activity against Candida glabrata 32930 infected in neutropenic ICR/Swiss mouse candidiasis model assessed as fungal count per kidney administered 2 hrs postinfection measured up to 48 hrs. In kind it is functional. In a few lines:
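Untreated neutropenic mice infected via the tail vein (inoculum about 6.1 log10 CFU/ml, 0.1 ml). Growth is the rise in kidney CFU over 48 h. Kidneys were homogenised, serially diluted 1:10 and plated on SDA for 24 h at 35°C. Mean of three mice.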

The nature of data set [4]: Elimination half life in serum of neutropenic ICR/Swiss mouse candidiasis model at 20 mg/kg, ip by reverse-phase high-pressure liquid chromatography. On the set-up: dose 20 mg/kg, route intraperitoneal. In kind it is ADME, organism-based. Conditions: read-out: beta t1/2 (converted). In a few lines: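 Infected neutropenic ICR/Swiss mice given single ip doses (5, 20 or 80 mg/kg; 0.2 ml); serum from three isoflurane-anaesthetised mice at 1, 4, 8, 12, 24 and 48 h, stored at −80°C, assayed by reverse-phase HPLC with fluorescence detection, loratadine internal standard, linear 10–50,000 ng/ml. Noncompartmental analysis; half-life by nonlinear least squares.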

Starred links: 1 amine or outer side, 2 acyl side, 3 side chain; linkers in the order of their positions; H or OH if unused. Positions of bridges follow the written chain, without caps; N, C: chain ends. Non-standard residues stand in square brackets, D forms with d. Residues, ends and D or L forms follow the SMILES beside them. *: point of attachment. pTerphenylCO(4''-OnC5H11) = CCCCCOc1ccc(-c2ccc(-c3ccc(C(=O)*)cc3)cc2)cc1; Orn(4R-OH,5R-OH) = O=C([C@H](C[C@@H](O)[C@@H](O)N[*:3])N[*:1])[*:2]; hTyr(3S-OH,4S-OH) = N[C@H](C(=O)O)[C@H](O)[C@@H](O)c1ccc(O)cc1; Pro(3S-OH,4S-Me) = C[C@H]1CN[C@H](C(=O)O)[C@H]1O; Hyp = O=C(O)[C@@H]1C[C@@H](O)CN1

Usually AUC(0-inf) stands for total exposure, with the tail of the curve extrapolated. High values mean high exposure, low ones low exposure. With `CCCCCOc1ccc(-c2ccc(-c3ccc(C(=O)N[C@H]4C[C@@H](O)[C@@H](O)NC(=O)[C@@H]5[C@@H](O)[C@@H](C)CN5C(=O)[C@H]([C@@H](C)O)NC(=O)[C@H]([C@H](O)[C@@H](O)c5ccc(O)cc5)NC(=O)[C@@H]5C[C@@H](O)CN5C(=O)[C@H]([C@@H](C)O)NC4=O)cc3)cc2)cc1` [ANIDULAFUNGIN] ({pTerphenylCO(4''-OnC5H11)}-[Orn(4R-OH,5R-OH)]T[Hyp][hTyr(3S-OH,4S-OH)]T[Pro(3S-OH,4S-Me)]; lactam 1-C), the log10cfu was determined as 0.96 in the data set on Nakaseomyces glabratus [1] and 1.29 with Nakaseomyces glabratus [3]. The AUC(0-inf) in data set [2] was found to be 96000 ng·h/mL. The compound further came in with a Fu with Serum of 1%. Further, in data set [4], the half-life was 14.7 h.
